ChEMBL document CHEMBL2417383, “Assay platform for clinically relevant metallo-β-lactamases” (J Med Chem, 2013)
Values belong to the compound of their own block, whether it stands above or below them.

Experiments:
[1] = Chemical stability of the compound in aqueous solution; type: physicochemical; conditions: buffer
Method in brief: (§1)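 Substrate autohydrolysis was followed in aqueous assay buffer at room temperature over time, up to at least 8 h.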

[2] = Chemical stability of the compound in buffer assessed as compound hydrolysis after 8 hrs; type: physicochemical; method in brief: as §1
BL21-DE3 [3] = tested on: BL21-DE3
BL21-DE3 [4] = tested on: BL21-DE3; remark: listed apart in the source
BL21-DE3 [5] = tested on: BL21-DE3; remark: listed apart in the source
BL21-DE3 [6] = tested on: BL21-DE3; remark: listed apart in the source
BL21-DE3 [7] = tested on: BL21-DE3; remark: listed apart in the source
[8] = Inhibition of recombinant SPM-1 (unknown origin) expressed in Escherichia coli BL21 (DE3) cells using FC4 as substrate assessed as residual activity at 1 mM preincubated for 10 mins prior to substrate addition by fluorescence-based assay relative to control
Method in brief: (§2)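 Mature SPM-1, E. coli codon-optimized, with N-terminal His6 tag cleavable by 3C protease, was expressed from pOPINF in E. coli BL21(DE3) pLysS in 2TY and purified to >95%. […] Fluorescence was read at λex 380/λem 460 nm and residual activity calculated.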

BL21-DE3 [9] = assay: Inhibition of recombinant SPM-1 (unknown origin) expressed in Escherichia coli BL21 (DE3) cells using FC4 as substrate assessed as residual activity at 200 uM preincubated for 10 mins prior to substrate addition by fluorescence-based assay relative to control; method in brief: as §2

- Stability [1]: Stable
- Stability [2]: Stable
SMILES: O=C(Cc1ccccc1)N[C@@H]1C(=O)N2C(C(=O)O)=C(COc3ccc4ccc(=O)oc4c3)CS(=O)(=O)[C@H]12

- Km (BL21-DE3 [3]): 16 µM
- Km (BL21-DE3 [4]): 55.7 µM
- Km (BL21-DE3 [5]): 7.2 µM
- Km (BL21-DE3 [6]): 8.1 µM
- Km (BL21-DE3 [7]): 8.8 µM
SMILES: O=C(Cc1cccs1)N[C@@H]1C(=O)N2C(C(=O)O)=C(/C=C/c3ccc([N+](=O)[O-])cc3[N+](=O)[O-])CS[C@H]12
- kcat (BL21-DE3 [3]): 0.7 s⁻¹
- kcat (BL21-DE3 [4]): 2790 s⁻¹
- kcat (BL21-DE3 [5]): 226 s⁻¹
- kcat (BL21-DE3 [6]): 14.9 s⁻¹
- kcat (BL21-DE3 [7]): 25.3 s⁻¹

SMILES: O=C(O)C[C@@H](NC(=O)c1nc(Cl)c2ccccc2c1O)C(=O)O
- Activity [8]: < 5%

SMILES: CC(C)C[C@@H](NC(=O)c1nc(Cl)c2ccccc2c1O)C(=O)O
- Activity [8]: < 5%
- Activity (BL21-DE3 [9]): 32%

SMILES: CC(C)[C@@H](NC(=O)c1nc(Cl)c2ccccc2c1O)C(=O)O
- Activity [8]: 16%

SMILES: CC(C)[C@H](NC(=O)c1nc(Cl)c2ccccc2c1O)C(=O)O
- Activity [8]: 16%

SMILES: O=C(N[C@H](Cc1c[nH]c2ccccc12)C(=O)O)c1nc(Cl)c2ccccc2c1O
- Activity [8]: < 5%

SMILES: CC(C)C[C@H](NC(=O)c1nc(Cl)c2ccccc2c1O)C(=O)O
- Activity [8]: < 5%
- Activity (BL21-DE3 [9]): 26%

- Stability [1]: Stable
- Stability [2]: Stable
SMILES: O=C(Cc1ccccc1)N[C@@H]1C(=O)N2C(C(=O)O)=C(COc3ccc4ccc(=O)oc4c3)C[S+]([O-])[C@H]12 (stereo partly specified)

SMILES: O=C(N[C@@H](Cc1c[nH]c2ccccc12)C(=O)O)c1nc(Cl)c2ccccc2c1O
- Activity [8]: < 5%

SMILES: O=C(O)CC[C@H](NC(=O)c1nc(Cl)c2ccccc2c1O)C(=O)O
- Activity [8]: < 5%

SMILES: O=C(O)C[C@H](NC(=O)c1nc(Cl)c2ccccc2c1O)C(=O)O
- Activity [8]: < 5%

SMILES: O=C(O)CC[C@@H](NC(=O)c1nc(Cl)c2ccccc2c1O)C(=O)O
- Activity [8]: < 5%
